Screening results from PubChem BioAssay.
Rows were chosen to be rich in hits. Some 2.6% of all compounds tested hit in one or more screens of this group.
SIAE primary – human SIAE inhibition, primary screen | 370,000 tested, 0.69% active | inhibition, % at 9.66 µM | SIAE FP-Rh probe binding, fluorescence polarization;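 active = inhibition above a cutoff: mean of compounds within the control limits plus 3 SD of those, cut at about 17% in these data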;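 note: 0% = plate median of compound wells and 100% = probe without SIAE protein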
HTRA1 inh – inhibitors of human serine peptidase HTRA1; Q92743; recombinant HTRA1, FP-rhodamine activity-based probe, fluorescence polarization; inhibition, % at 5.96 µM; 340,000 tested, 0.5% active; AID 504803; in the data active = inhibition above about 36%;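 note: 0% = enzyme with DMSO and 100% = wells lacking enzyme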
PRMT1 inh – blocks human protein arginine methyltransferase 1; Q99873; recombinant PRMT1, activity-based probe fluorescence polarization; inhibition, % at 2.79 µM; 370,000 tested, 1.3% active;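 active = inhibition above about 21% made by adding two undisclosed values, limit read from the data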
ABHD4 inh – inhibitors of mouse ABHD4 | Q8VD66 | purified mABHD4, FP-Rh probe fluorescence polarization | inhibition, % at 8.92 µM | 370,000 tested, 0.54% active | AID 720543;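 active = inhibition exceeding the mean over every tested compound plus 3 SD, cut at about 30% in these data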;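 note: 0% = plate median of compound wells and 100% = S159A mutant with DMSO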
Target sequence (Q8VD66 whole entry, looked up): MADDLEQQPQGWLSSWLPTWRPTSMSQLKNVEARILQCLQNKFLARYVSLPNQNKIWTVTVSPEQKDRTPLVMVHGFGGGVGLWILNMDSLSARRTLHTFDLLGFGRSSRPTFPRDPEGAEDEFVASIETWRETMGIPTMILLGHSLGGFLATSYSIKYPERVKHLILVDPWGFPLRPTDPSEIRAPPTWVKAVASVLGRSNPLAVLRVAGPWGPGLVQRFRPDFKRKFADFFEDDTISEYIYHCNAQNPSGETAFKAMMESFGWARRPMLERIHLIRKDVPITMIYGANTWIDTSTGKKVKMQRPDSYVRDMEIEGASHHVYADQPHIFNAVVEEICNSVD
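Assay system: mouse ABHD4 enzyme, wild type / Also added: fluorescent activity-based probe FP-Rh / Doses: single nominal dose of 8.92 µM, 0.89% DMSO final / Timing: 45 min compound pre-incubation plus 60 min probe step, 25 °C / Signal: FP readout, ex 525 nm / em 598 nm / Control set: S159A mutant/DMSO as 100%, compound-well median as 0%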
TCR CD3 inh – inhibitors of human TCR-CD3 interaction | AID 651800 | 360,000 tested, 0.37% active | TAMRA-labeled TCR probe fluorescence, biochemical | inhibition, % at 9.4 µM; in the data active = inhibition above about 19%;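 note: recombinant mutant TCR 2C K166C tagged with TAMRA read by polarization; 0% = receptor in buffer alone and 100% = receptor with positive control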
SIAE confirm – human SIAE inhibition, confirmation; shares compounds with SIAE primary; SIAE FP-Rh activity-based probe, fluorescence polarization; inhibition, % at 9.66 µM; 2,300 tested, 13% active; AID 1117263;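 active = mean inhibition of the replicates above the hit cutoff set in the primary screen, cut at about 17% in these data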;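 note: 0% = SIAE with DMSO and probe and 100% = probe without SIAE; inhibitors lower polarization as more probe stays unbound to SIAE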
Active calls of the source: *; / = not tested or not shown; ! = a repeat was not active.

SMILES	SIAE primary	HTRA1 inh	PRMT1 inh	ABHD4 inh	TCR CD3 inh	SIAE confirm
C[C@H](c1ccccc1)N1C[C@@H](COCc2ccccc2)Oc2cc(N3CC[C@@H](N(C)C)C3)ccc2S1(=O)=O	18*	/	-2	7	8	11
CC1(C(=O)NCc2ccccc2)CN(S(C)(=O)=O)CC(=O)N1C1CCN(Cc2ccccc2)CC1 (stereo unspecified)	-1	/	3	3	-6	/
Oc1ccc(C(=S)N2CCCCCC2)cc1	23*	2	1	-4	7	0
CCN(CC)c1ccc(C=Nn2c(-c3cc(C)[nH]n3)n[nH]c2=S)cc1	7	/	4	10	/	/
CC[C@H](C)[C@@H](CO)NC(=O)[C@H]1O[C@@H](n2ccc(=O)[nH]c2=O)[C@H](O)[C@@H]1O	88*	/	0	6	1	78*
C=CCOC(=O)C1=C(C)NC(SCC(=O)NC(=O)OCC)=C(C#N)C1c1cccnc1 (stereo unspecified)	18*!	3	12	5	-6	0
Nc1nc(N)c2cc(Sc3ccc(Cl)cc3)ccc2n1	7	-12	-2	21	-1	/
Cc1ccccc1CC(=O)N1CCN(S(=O)(=O)c2ccc(Cl)s2)CC1	6	-4	2	-2	-1	/
CNC(=O)COC(=O)c1ccc2c(c1)S(=O)(=O)c1ccccc1C2=O	0	2	1	1	9	/
CCCCCCCCCCCCN1CCSCCS1(=O)=O	1	/	0	2	-4	/
S=C(Nc1ccc2nsnc2c1)NC1CCCCC1	19*	1	1	-5	-1	2
Cc1onc(-c2ccccc2Cl)c1C(=O)Nc1ccc(N2CCOCC2)cc1	17*	-1	-1	11	-5	1
COc1cc(CNc2ncnc3c2[nH]c2ccc(C)cc23)cc(OC)c1	37*	-5	-1	22	-11	13
O=C(N/N=C/c1c[nH]c2ccccc12)c1cc(Cl)ccc1O	18*	14	2	15	0	4
O=Nc1c(-c2cccc([N+](=O)[O-])c2)nc2ncccn12	18*	/	-5	1	1	6
CN1CCN(c2nc(-c3ccccn3)nc3ccccc23)CC1	-5	0	-1	0	1	/
COC(=O)CCCCCc1ccc(C(C)=O)s1	17*	4	-1	1	3	6
C[n+]1ccc2[nH]c3ccccc3c2c1	26*	/	-3	-1	4	-6
CC(C)OC(=O)c1cc2c(ccn2C)n1CC(=O)N(Cc1ccccc1)c1ccccc1	19*	-17	3	10	4	15
O=C(c1cc(-c2cccs2)nn1-c1ccccc1)N1CCN(S(=O)(=O)c2ccccc2)CC1	1	-12	-1	0	10	/
COC(=O)c1cc2c(c3c4cc(OC)ccc4n(S(=O)(=O)c4cccc(C)c4)c13)C(=O)N(Cc1ccccc1OC)C2	0	/	3	1	6	/
O=c1oc2cc(O)ccc2cc1-c1nc2c(s1)CCc1ccccc1-2	19*	-2	18	13	0	-7
CC(C)CC(=O)Nc1nnc(-c2ccco2)s1	18*	1	0	-7	5	-1
CN1CCN(c2c([N+](=O)[O-])cnc3ccccc23)CC1	7	7	-2	2	-6	/
COc1ccc(CNC(=O)C2CCC(CNS(=O)(=O)c3ccc(C)cc3)CC2)cc1 (stereo unspecified)	5	1	-5	-6	-6	/
SMILES	SIAE primary	HTRA1 inh	PRMT1 inh	ABHD4 inh	TCR CD3 inh	SIAE confirm
Cc1ccc(S(=O)(=O)N2CCCC2CNC(=O)c2ccccc2)cc1 (stereo unspecified)	22*	-4	0	6	7	3
COCCNC(=O)c1cccc(OC2CCN(Cc3ccc(C(=O)OC)cc3)CC2)c1	51*	-3	-4	-3	-4	1
CCc1cc(/C(Cc2csc(C)n2)=N/O)c(O)cc1O	19*	19	-1	-1	-5	14
CCOc1ccc(S(=O)(=O)Nc2ccc(C(=O)NNC(=O)c3ccncc3)cc2)cc1	-2	4	-3	-1	-1	/
CCN(CC)C(=O)[C@H]1C[C@H](CC(=O)NCc2ccco2)C(=O)N2CCc3c([nH]c4cc(CCC(=O)N(C)C)ccc34)[C@]12C	2	3	2	-2	1	/
Cc1c(/C=N/O)c2ccccn2c1C(=O)c1ccc(F)cc1	17*	-3	-1	2	6	8
CC(=O)Nc1ccc(S(=O)(=O)Nc2ccc(Cl)cn2)cc1	88*	-2	-1	-1	9	3
Cc1cnc(C(=O)Oc2ccc(-c3ccccc3)cc2)cn1	17*	-3	2	3	-2	-7
CC(=O)c1cccc(S(=O)(=O)Nc2cc(C(F)(F)F)ccc2N2CCOCC2)c1	-4	1	2	-4	1	/
COc1ccc(/C=N/NC(=O)c2ccc(F)cc2)cc1CN1CCc2cc(OC)c(OC)cc2C1C (stereo unspecified)	-2	-14	-5	-2	8	/
Cc1cc(OC(C)C(=O)NCc2ccncc2)c2c(C)c(C)c(=O)oc2c1 (stereo unspecified)	0	-4	-1	2	4	/
CC(=O)c1ccc(N2CCN(c3ccccc3O)CC2)c([N+](=O)[O-])c1	31*	3	8	9	-9	-2
CCCCc1nnc(SCC(=O)NC2CCCCC2)n1C	-8	-5	0	-3	1	/
C=CCN1C[C@H](COC(=O)c2ccc(C)c(C)c2)Oc2cccc(F)c2S1(=O)=O	-7	/	-1	-3	3	/
COC(=O)[C@H]1C[C@@H]1[C@H](N)c1ccccc1	-1	2	1	2	1	/
Cc1cccc(-c2ocnc2C(=O)Nc2ncc(C)s2)c1	4	-6	-2	7	1	/
CC(C)CC(=O)NC(=S)NNC(=O)c1ccc([N+](=O)[O-])cc1	31*	11	-4	4	7	-1
CN(C)c1ccc(NC2=C([N+](=O)[O-])CS(=O)(=O)C2)cc1	18*	21	12	29	7	8
Cc1[nH]c2ccc(OCc3ccccc3)cc2c1CCN1C(=O)OC(C)(C)C1(C)O (stereo unspecified)	4	0	-5	1	-2	/
CC1CCN(S(=O)(=O)c2ccc(F)c(C(=O)O)c2)CC1	24*	-6	1	-1	-1	1
Nc1cc(N)cc(-c2nc3ccccc3o2)c1	25*	16	-2	24	0	2
Fc1ccc(-c2nc3c(Cl)cc(C(F)(F)F)cn3c2Cc2cccc(F)c2)cc1	-4	/	-4	-19	2	/
